The record followed here is ChEMBL document CHEMBL2177095, “Discovery of selective and potent inhibitors of gram-positive bacterial thymidylate kinase (TMK)” (J Med Chem, 2012).

One data set has as its system Streptococcus pneumoniae. Nature of the data set: Antimicrobial activity against Streptococcus pneumoniae by broth microdilution method. The data set is classed as functional. The essentials:
(§1)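 Test organisms were strains from the AstraZeneca collection.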
(Dilution methods test growth across graded concentrations, often in twofold steps.)

Data set [1] has as its system Staphylococcus aureus. Nature of the data set: Antimicrobial activity against methicillin and quinolone-resistant Staphylococcus aureus by broth microdilution method. The class given is functional. The procedure, abridged:
(§2)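 MICs were determined against bacterial strains from the AstraZeneca collection. For S. aureus, MSQS means methicillin- and quinolone-sensitive, and MRQR means methicillin- and quinolone-resistant.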

A short description of data set [2]: Inhibition of Staphylococcus aureus thymidylate kinase assessed as effect on conversion of dTDP to dTMP by luciferin/luciferase reporter gene based assay. In general terms: A reporter such as luciferase makes a cellular process visible.
Data set [3] can be described thus: Toxicity against human A549 cells. The class given is cell-based. The note with it: read-out: MIC.
Data set [4] concerns Staphylococcus aureus. Description: Antimicrobial activity against methicillin and quinolone-sensitive Staphylococcus aureus by broth microdilution method. The data set is classed as functional. The essentials: as §2
Data set [5] can be described thus: Inhibition of Streptococcus pneumoniae thymidylate kinase assessed as effect on conversion of dTDP to dTMP by luciferin/luciferase reporter gene based assay.
In the next data set the target is T1, Thymidylate kinase (Homo sapiens, UniProt P23919).
T1 sequence (P23919 whole entry): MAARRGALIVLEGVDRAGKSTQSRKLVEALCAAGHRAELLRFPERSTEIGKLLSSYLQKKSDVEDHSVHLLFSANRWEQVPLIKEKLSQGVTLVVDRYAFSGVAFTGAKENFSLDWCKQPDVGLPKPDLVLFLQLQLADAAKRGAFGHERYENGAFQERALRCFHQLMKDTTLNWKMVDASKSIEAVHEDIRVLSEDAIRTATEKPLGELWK
Description: Inhibition of human thymidylate kinase assessed as effect on ATP production by Escherichia coli DdlA and Malachite green reagent based assay.

The test system of another data set is Candida albicans. Nature of the data set: Toxicity against Candida albicans. The data set is classed as organism-based.
A short description of data set [6]: Partition coefficient, log D of the compound at pH 7.4 by shake flask method. The note with it: octanol/water.
Another data set deals with Enterococcus faecalis. Description: Antimicrobial activity against vancomycin-resistant Enterococcus faecalis by broth microdilution method. The class given is functional. The essentials: as §2
A further data set has as its system Enterococcus faecium. Description: Antimicrobial activity against linezolid-resistant Enterococcus faecium by broth microdilution method. The class given is functional. The essentials:
as §2

In the next data set the test system is Streptococcus pyogenes. Description: Antimicrobial activity against Streptococcus pyogenes by broth microdilution method. The class given is functional. The essentials:
as §1

The subject of data set [7] is Staphylococcus epidermidis. Description: Antimicrobial activity against Staphylococcus epidermidis by broth microdilution method. The class given is functional. The procedure, abridged: as §1
A short description of data set [8]: Toxicity in Staphylococcus aureus infected mouse thigh infection model assessed as incidence of adverse events. The class given is organism-based, Thigh muscle. The note with it: in vivo.
In data set [9] the test system is Staphylococcus aureus. Nature of the data set: Antimicrobial activity against Staphylococcus aureus infected in mouse thigh infection model assessed as compound dose causing microbial infection stasis administered as single dose. The class given is functional, Thigh muscle.

Converted amounts (≈) assume the structure as drawn.

Consider `Cc1cn([C@H]2CCCN([C@H](C)c3ccc(C(=O)O)c(Oc4cccc(Cl)c4)c3)C2)c(=O)[nH]c1=O`, for which the MIC against Streptococcus pneumoniae is 0.1 mg/L (≈ 0.207 µM); in the data set with Staphylococcus aureus [1] it was 8 mg/L (≈ 16.5 µM); in the data set with Staphylococcus aureus [4], 4 mg/L (≈ 8.27 µM); in the data set on Candida albicans, > 64 mg/L. The IC50 (usually the concentration at which inhibition is half-maximal) in [2] worked out at 2.5 nM; in data set [5], 0.3 nM; on Thymidylate kinase it was 150000 nM. Further, the MCC in [3] is > 64 µg/mL. For the same compound, the logD (usually the decadic logarithm of the distribution of all forms, ionised or not, between an organic phase and buffer at a given pH) in data set [6] was -0.26.
Regarding `CCCCC[C@H](c1ccc(C(=O)O)c(Oc2cccc(Br)c2)c1)N1CCC[C@H](n2cc(C)c(=O)[nH]c2=O)C1`, the MIC is 0.01 mg/L (≈ 0.0171 µM) in the data set on Streptococcus pneumoniae; 0.1 mg/L (≈ 0.171 µM) in the data set on Staphylococcus aureus [1]; 0.06 mg/L (≈ 0.103 µM) against Enterococcus faecalis; 0.25 mg/L (≈ 0.428 µM) against Staphylococcus aureus [4]; 0.25 mg/L (≈ 0.428 µM) in the data set on Enterococcus faecium; 0.04 mg/L (≈ 0.0684 µM) in the data set on Streptococcus pyogenes. Further, the MIC is 0.5 mg/L (≈ 0.855 µM) in [7] and > 64 mg/L against Candida albicans. Also, the IC50 is 0.5 nM in data set [2], < 0.1 nM in data set [5] and 32000 nM at Thymidylate kinase. For the same compound, the MCC in [3] was > 64 µg/mL. Moreover, the logD in data set [6] was determined as 1.1.
In the case of `CCC(C)(C)C[C@H](c1ccc(C(=O)O)c(Oc2cccc(Cl)c2)c1)N1CCC[C@H](n2cc(C)c(=O)[nH]c2=O)C1`, the MIC was 0.05 mg/L (≈ 0.0902 µM) against Streptococcus pneumoniae, 0.1 mg/L (≈ 0.18 µM) against Staphylococcus aureus [1], 0.25 mg/L (≈ 0.451 µM) against Staphylococcus aureus [4] and > 64 mg/L in the data set with Candida albicans. Also, the values for the half-maximal inhibitory concentration (IC50) (in data set [2]; in [5]; on Thymidylate kinase) were 1 nM, 0.3 nM and 43400 nM, respectively. Besides, the MCC in data set [3] was > 64 µg/mL. The same compound registered a logD in data set [6] of 1.4.
Take `Cc1cn([C@H]2CCCN([C@H](CC(C)(C)C)c3ccc(C(=O)O)c(Oc4cccc(Br)c4)c3)C2)c(=O)[nH]c1=O`: the MIC is 0.02 mg/L (≈ 0.0342 µM) against Streptococcus pneumoniae; 0.25 mg/L (≈ 0.428 µM) in the data set on Staphylococcus aureus [1]; 1 mg/L (≈ 1.71 µM) with Enterococcus faecalis; 0.25 mg/L (≈ 0.428 µM) with Staphylococcus aureus [4]; 0.25 mg/L (≈ 0.428 µM) in the data set with Enterococcus faecium; 0.08 mg/L (≈ 0.137 µM) in the data set with Streptococcus pyogenes. For the same compound, the MIC was 2 mg/L (≈ 3.42 µM) in [7] and > 64 mg/L with Candida albicans. Further, the IC50 in data set [2] was 0.8 nM; in [5], 0.2 nM; at Thymidylate kinase it was 62000 nM. In addition, the MCC in data set [3] was > 64 µg/mL. Moreover, the NOAEL (in general, the highest tested level that showed no adverse finding) in data set [8] is 800 mg/kg/day. For the same compound, in the data set with Staphylococcus aureus [9], the Activity is 150 mg/kg. Also, the logD in [6] stood at 1.1.
As to `C[C@H]1COc2c(N3CCN(C)CC3)c(F)cc3c(=O)c(C(=O)O)cn1c23.C[C@H]1COc2c(N3CCN(C)CC3)c(F)cc3c(=O)c(C(=O)O)cn1c23.O` [LEVOFLOXACIN], the Activity with Staphylococcus aureus [9] was 40 mg/kg.
